Data from ChEMBL document CHEMBL2385077, “Synthesis, local anaesthetic and antiarrhythmic activities of N-alkyl derivatives of proline anilides” (Eur J Med Chem, 2013).
The source made the active and inactive calls.

What was measured:
[1] = Toxicity in iv dosed Swiss albino mouse after 72 hrs; format: organism-based; conditions: in vivo
Outline: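 Albino Swiss mice of both sexes, 18-22 g, received aqueous solutions via tail vein at increasing doses. Mortality and behavioural changes followed for 72 h. LD50 reported in mg/kg with range in parentheses.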

Mus musculus [2] = experiment: Antiarrhythmic index, ratio of LD50 for Swiss albino mouse to ED50 for calcium chloride-induced Swiss albino mouse; format: functional, Heart
Outline: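 ED50 taken as mean effective dose preventing arrhythmia-associated death, reported only when below ½ LD50. LD50 from acute i.v. toxicity in mice. Index computed as LD50/ED50.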

Mus musculus [3] = experiment: Antiarrhythmic activity in iv dosed Swiss albino mouse assessed as inhibition of calcium chloride-induced cardiac arrhythmia after 15 mins; format: functional; conditions: Heart, 0.25 h
Outline: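 Swiss albino mice received compound i.v. at doses up to ½ LD50 (acute i.v. toxicity measured beforehand). Fifteen minutes later arrhythmia was provoked by i.v. calcium chloride (3%, 280 mg/kg). ED50 was taken as the mean effective dose preventing arrhythmia-associated mortality, and was determined only when below ½ LD50.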

Oryctolagus cuniculus = experiment: Surface anesthetic effect in New Zealand white rabbit assessed as time duration; format: functional
Outline: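 Rabbit corneal reflex test: 1% aqueous solution (0.25 ml) instilled into the conjunctival sac over 30 sec. Cornea touched with a pointer (up to 100 per series) at 8, 10, 12 and 15 min, then every 5 min. Six animals per compound; mean ± SEM.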

Rattus norvegicus [4] = experiment: Anesthetic effect in Wistar rat assessed as time taken for blockage of muscle contraction by infiltration local anaesthetic activity assay; format: functional, Muscle tissue
Outline: (§1)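 Shaved lumbar back skin of Wistar rats; electrical stimulation threshold for surface muscle contraction found first (rectangular pulses, 0.36 to 14.0 V, 0.3 ms, 50 Hz). 0.5% compound in saline given as 0.2 ml intradermal plus 0.2 ml subcutaneous. Threshold re-measured at 3 and 5 min, then every 5 min until back to baseline. Depth is % threshold change from initial; >2-fold rise = 100% anaesthesia. Six rats per compound.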

Rattus norvegicus [5] = experiment: Anesthetic effect in Wistar rat assessed as duration of blockage of muscle contraction by infiltration local anaesthetic activity assay; format: functional, Muscle tissue; outline: as §1
Rattus norvegicus [6] = experiment: Anesthetic effect in Wistar rat assessed as duration of complete blockage of muscle contraction by infiltration local anaesthetic activity assay; format: functional, Muscle tissue; outline: as §1
Rattus norvegicus [7] = experiment: Anesthetic effect in Wistar rat assessed as increase in threshold value by infiltration local anaesthetic activity assay relative to control; format: functional; outline: as §1
Rattus norvegicus [8] = experiment: Anesthetic effect in Wistar rat assessed as increase in depth of anesthesia after 35 mins by infiltration local anaesthetic activity assay relative to control; format: functional, organism-based; outline: as §1

## Cc1ccccc1NC(=O)[C@@H]1CCCN1Cc1ccccc1.Cl
[1]
  LD50 at 72 h: 35.5 mg/kg
Mus musculus [2]
  Ratio LD50/ED50: 3.3
Mus musculus [3]
  ED50: 10.9 mg/kg

## Cc1ccccc1NC(=O)[C@@H]1CCCN1C.Cl
[1]
  LD50 at 72 h: 32.5 mg/kg
Mus musculus [3]
  ED50: > 16.3 mg/kg

## CCCCN1CCCC1C(=O)Nc1ccccc1C(F)(F)F.Cl (mixture of isomers)
[1]
  LD50 at 72 h: 35.5 mg/kg
Oryctolagus cuniculus
  Time: 20.4 min
Mus musculus [2]
  Ratio LD50/ED50: 6.1
Mus musculus [3]
  ED50: 5.8 mg/kg

## CCCCN1CCCC1C(=O)Nc1ccccc1CC.Cl (mixture of isomers)
[1]
  LD50 at 72 h: 30 mg/kg
Oryctolagus cuniculus
  Time: 12.7 min
Mus musculus [2]
  Ratio LD50/ED50: 4.2
Mus musculus [3]
  ED50: 7.1 mg/kg

## CCCCN1CCCC1C(=O)Nc1ccccc1I.Cl (mixture of isomers)
[1]
  LD50 at 72 h: 41 mg/kg
Oryctolagus cuniculus
  Time: 20.3 min
Mus musculus [2]
  Ratio LD50/ED50: 5.6
Mus musculus [3]
  ED50: 7.3 mg/kg

## CCCCN1CCCC1C(=O)Nc1ccc(Cl)cc1Cl.Cl (mixture of isomers)
[1]
  LD50 at 72 h: 32.5 mg/kg
Mus musculus [3]
  ED50: > 16.3 mg/kg

## CCCCN1CCCC1C(=O)Nc1ccc(Br)cc1Br.Cl (mixture of isomers)
[1]
  LD50 at 72 h: 239 mg/kg
Mus musculus [2]
  Ratio LD50/ED50: 3.5
Mus musculus [3]
  ED50: 69 mg/kg

## CCCCCN1CCCC1C(=O)Nc1ccccc1C.Cl (mixture of isomers)
[1]
  LD50 at 72 h: 32.5 mg/kg
Oryctolagus cuniculus
  Time: 59.8 min
Mus musculus [2]
  Ratio LD50/ED50: 5.9
Mus musculus [3]
  ED50: 5.5 mg/kg

## CCCCCCN1CCCC1C(=O)Nc1ccccc1C.Cl (mixture of isomers)
Rattus norvegicus [4]
  Time: 1 min
[1]
  LD50 at 72 h: 35.5 mg/kg
Oryctolagus cuniculus
  Time: 75.7 min
Rattus norvegicus [5]
  Time: 115 min
Mus musculus [2]
  Ratio LD50/ED50: 6.3
Mus musculus [3]
  ED50: 5.6 mg/kg

## Cc1ccccc1NC(=O)C1CCCN1C1CCCCC1.Cl (mixture of isomers)
[1]
  LD50 at 72 h: 12.9 mg/kg
Oryctolagus cuniculus
  Time: 46.5 min
Mus musculus [3]
  ED50: > 6.5 mg/kg

## Cc1ccc(NC(=O)C2CCCN2C2CCCCC2)c(C)c1.Cl (mixture of isomers)
Rattus norvegicus [4]
  Time: 1 min
[1]
  LD50 at 72 h: 65 mg/kg
Oryctolagus cuniculus
  Time: 73.2 min
Rattus norvegicus [5]
  Time: 126.3 min
Mus musculus [2]
  Ratio LD50/ED50: 7.3
Mus musculus [3]
  ED50: 8.9 mg/kg

## Cl.O=C(Nc1ccccc1Cl)C1CCCN1C1CCCCC1 (mixture of isomers)
[1]
  LD50 at 72 h: 95 mg/kg
Oryctolagus cuniculus
  Time: 41.3 min
Mus musculus [2]
  Ratio LD50/ED50: 6.9
Mus musculus [3]
  ED50: 13.7 mg/kg

## CCN1CCCC1C(=O)Nc1ccccc1C.Cl (mixture of isomers)
[1]
  LD50 at 72 h: 36.8 mg/kg
Mus musculus [3]
  ED50: > 18.4 mg/kg

## CCCCN1CCCC1C(=O)Nc1ccccc1C.Cl (mixture of isomers)
Rattus norvegicus [4]
  Time: 1 min
[1]
  LD50 at 72 h: 16.3 mg/kg
Rattus norvegicus [6]
  Time: 12.5 min
Oryctolagus cuniculus
  Time: 49.4 min
Mus musculus [2]
  Ratio LD50/ED50: 3
Mus musculus [3]
  ED50: 5.4 mg/kg

## CCCCN1CCCC1C(=O)Nc1c(C)cccc1C.Cl (mixture of isomers)
Rattus norvegicus [4]
  Time: 1 min
[1]
  LD50 at 72 h: 9.2 mg/kg
Rattus norvegicus [6]
  Time: 20 min
Rattus norvegicus [7]
  Activity: 90%
Oryctolagus cuniculus
  Time: 57.5 min
Mus musculus [3]
  ED50: > 4.6 mg/kg

## CCCCN1CCCC1C(=O)Nc1ccc(C)cc1C.Cl (mixture of isomers)
[1]
  LD50 at 72 h: 60 mg/kg
Oryctolagus cuniculus
  Time: 59 min
Mus musculus [3]
  ED50: > 30 mg/kg

## CCCCN1CCCC1C(=O)Nc1ccccc1C (racemic)
Rattus norvegicus [8]
  Activity: inactive

## CCCCN1CCCCC1C(=O)Nc1c(C)cccc1C (stereo not drawn) [BUPIVACAINE]
Rattus norvegicus [4]
  Time: 1 min
[1]
  LD50 at 72 h: 8.9 mg/kg
Rattus norvegicus [6]
  Time: 102.5 min
Oryctolagus cuniculus
  Time: 94 min
Rattus norvegicus [5]
  Time: 155 min
Mus musculus [2]
  Ratio LD50/ED50: 2.5
Mus musculus [3]
  ED50: 3.5 mg/kg

## Cc1cc(C)c(NC(=O)C2CCCN2C2CCCCC2)c(C)c1.Cl (stereo not drawn) [CYCLOMECAINE]
[1]
  LD50 at 72 h: 15 mg/kg
Oryctolagus cuniculus
  Time: 124.5 min
Mus musculus [2]
  Ratio LD50/ED50: 5.2
Mus musculus [3]
  ED50: 2.9 mg/kg

## CCN(CC)CC(=O)Nc1c(C)cccc1C [LIDOCAINE]
Oryctolagus cuniculus
  Time: 37.8 min
Mus musculus [3]
  ED50: 7.7 mg/kg

## CCCN1CCCC[C@H]1C(=O)Nc1c(C)cccc1C [ROPIVACAINE]
Rattus norvegicus [4]
  Time: 1 min
[1]
  LD50 at 72 h: 14.1 mg/kg
Rattus norvegicus [6]
  Time: 58.8 min
Oryctolagus cuniculus
  Time: 58.4 min
Rattus norvegicus [5]
  Time: 80 min
Mus musculus [2]
  Ratio LD50/ED50: 3.8
Mus musculus [3]
  ED50: 3.7 mg/kg
